The results in this text go back to ChEMBL document CHEMBL1158962, “Isolation and characterization of two antimicrobial agents from mace (Myristica fragrans)” (1991).

What all share (assay type): functional
In test [1] the test system is Staphylococcus aureus. Description: Antimicrobial activity against Staphylococcus aureus NCTC 6571 after 48 hrs by agar dilution method. As to conditions: NCTC 6571, 48 h. An outline of the steps:
(§1)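 Agar dilution. Each test substance was first taken at 320 µg per 0.1 ml DMSO, mixed with 10 ml warm nutrient agar (45-50°) and left to set. NCTC bacteria were streaked radially and incubated at 37°. MIC was the lowest drug concentration showing no growth, read at 24 h and at 48 h. Chloramphenicol was the positive control.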

Test [2] has as its system Bacillus subtilis. Description: Antimicrobial activity against Bacillus subtilis NCTC 10400 after 48 hrs by agar dilution method. The note with it: NCTC 10400, 48 h. An outline of the steps: as §1
On the technique in general: In agar dilution the substance is mixed into plates at graded concentrations.

Test [3] concerns Staphylococcus aureus. The experiment in a line: Antimicrobial activity against Staphylococcus aureus NCTC 6571 after 24 hrs by agar dilution method. The note with it: NCTC 6571, 24 h. An outline of the steps:
as §1

The test system of test [4] is Enterococcus durans. The experiment in a line: Antimicrobial activity against Streptococcus durans NCTC 8307 after 48 hrs by agar dilution method. As to conditions: NCTC 8307, 48 h. The essentials: as §1
Test [5] relates to Bacillus subtilis. Description: Antimicrobial activity against Bacillus subtilis NCTC 10400 after 24 hrs by agar dilution method. As to conditions: NCTC 10400, 24 h. The essentials: as §1
The test system of test [6] is Enterococcus durans. The experiment in a line: Antimicrobial activity against Streptococcus durans NCTC 8307 after 24 hrs by agar dilution method. As to conditions: NCTC 8307, 24 h. The essentials:
as §1

For test [7], the system named is Candida albicans. Description: Antimicrobial activity against Candida albicans ATCC 12301 after 24 hrs by agar dilution method. The essentials: (§2)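 Agar dilution. Each test substance was first taken at 320 µg per 0.1 ml DMSO, mixed with 10 ml warm nutrient agar (45-50°) and left to set. C. albicans strains were streaked radially and incubated at 30°. MIC was the lowest drug concentration with no growth, read at 24 h and at 48 h. Nystatin was the positive control.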

For test [8], the system named is Candida albicans. Description: Antimicrobial activity against Candida albicans 3153 after 24 hrs by agar dilution method. The essentials:
as §2

In test [9] the test system is Candida albicans. The experiment in a line: Antimicrobial activity against Candida albicans 3110 after 24 hrs by agar dilution method. The essentials: as §2
The subject of test [10] is Candida albicans. The experiment in a line: Antimicrobial activity against Candida albicans 3153 after 48 hrs by agar dilution method. An outline of the steps:
as §2

Test [11] has as its system Candida albicans. The experiment in a line: Antimicrobial activity against Candida albicans 3110 after 48 hrs by agar dilution method. An outline of the steps:
as §2

The test system of test [12] is Candida albicans. The experiment in a line: Antimicrobial activity against Candida albicans ATCC 12301 after 48 hrs by agar dilution method. The essentials: as §2
[13] abbreviates: ATCC 10231, 24 h, in the assay text read “ATCC 10231” for “ATCC 12301”, read-out: MIC.
Setting [14] is: Candida albicans, 3153, 24 h, read-out: MIC.
Setting [15] is: Candida albicans, 3153, 48 h, read-out: MIC.
Where [16] appears, read: Candida albicans, 3110, 48 h, read-out: MIC.
[17] abbreviates: Candida albicans, 3110, 24 h, read-out: MIC.
Setting [18] is: ATCC 10231, 48 h, in the assay text read “ATCC 10231” for “ATCC 12301”, read-out: MIC.
The mark [19] stands for this setting: ATCC 10231, 48 h, in the assay text read “ATCC 10231” for “ATCC 12301”.
The mark [20] stands for this setting: ATCC 10231, 24 h, in the assay text read “ATCC 10231” for “ATCC 12301”.

≈ marks a conversion by molar mass, not a printed value.

Regarding `O=C(N[C@H](CO)[C@H](O)c1ccc([N+](=O)[O-])cc1)C(Cl)Cl` [CHLORAMPHENICOL], the minimum inhibitory concentration (MIC) – broadly, the least concentration at which growth counts as inhibited – in test [1] (read-out: MIC) was 4 µg/mL (≈ 12.4 µM); in [2] (read-out: MIC) it was 4 µg/mL (≈ 12.4 µM); in test [3] (read-out: MIC), 4 µg/mL (≈ 12.4 µM); in test [4] (read-out: MIC), 4 µg/mL (≈ 12.4 µM); in [5] (read-out: MIC), 4 µg/mL (≈ 12.4 µM); in [6] (read-out: MIC), 1 µg/mL (≈ 3.09 µM).

Turning to `COc1ccc(CCCCCCCCC(=O)c2c(OC)cccc2OC)cc1`, the minimum inhibitory concentration (MIC) is less than 32 µg/mL in [7] (setting [13]); more than 32 µg/mL in test [3]; more than 32 µg/mL in [5]; more than 32 µg/mL in test [6]; less than 32 µg/mL in test [8] (setting [14]); more than 32 µg/mL in test [9] (Candida albicans, 3110, 24 h).

With `O=C(CCCCCCCCc1ccc(O)cc1)c1c(O)cccc1O` [MALABARICONE B], the minimum inhibitory concentration (MIC) came out at 16 µg/mL (≈ 46.7 µM) in [7] (setting [13]); 1 µg/mL (≈ 2.92 µM) in test [1] (read-out: MIC); 1 µg/mL (≈ 2.92 µM) in [2] (read-out: MIC); 8 µg/mL (≈ 23.4 µM) in test [10] (setting [15]); 1 µg/mL (≈ 2.92 µM) in [3] (read-out: MIC); 2 µg/mL (≈ 5.84 µM) in [4] (read-out: MIC). The minimum inhibitory concentration (MIC) in [11] (setting [16]) turned out to be 8 µg/mL (≈ 23.4 µM); in test [5] (read-out: MIC) it was 1 µg/mL (≈ 2.92 µM); in [6] (read-out: MIC), 1 µg/mL (≈ 2.92 µM); in [8] (setting [14]), 4 µg/mL (≈ 11.7 µM); in test [9] (setting [17]), 8 µg/mL (≈ 23.4 µM); in [12] (setting [18]), 16 µg/mL (≈ 46.7 µM).

For `COc1ccc(CCCCCCCCC(=O)c2c(O)cccc2OC)cc1`, the minimum inhibitory concentration (MIC) is less than 32 µg/mL in [7] (setting [13]); more than 32 µg/mL in [3]; more than 32 µg/mL in test [5]; more than 32 µg/mL in test [6]; less than 32 µg/mL in test [8] (setting [14]); more than 32 µg/mL in [9] (Candida albicans, 3110, 24 h).

Turning to `COc1cccc(OC)c1C(=O)CCCCCCCCc1ccc(O)cc1`, the minimal inhibitory concentration (MIC) in test [7] (setting [13]) is less than 32 µg/mL; in test [1], more than 32 µg/mL; in test [2], more than 32 µg/mL; in test [10] (Candida albicans, 3153, 48 h), more than 32 µg/mL; in test [3] (read-out: MIC), 32 µg/mL (≈ 86.4 µM); in [4], more than 32 µg/mL. For the same molecule, the MIC was more than 32 µg/mL in test [11] (Candida albicans, 3110, 48 h); more than 32 µg/mL in [5]; more than 32 µg/mL in test [6]; more than 32 µg/mL in [8] (Candida albicans, 3153, 24 h); less than 32 µg/mL in test [9] (setting [17]); more than 32 µg/mL in test [12] (setting [19]).

`O=C(CCCCCCCCc1ccc(O)c(O)c1)c1c(O)cccc1O` [MALABARICONE C]: the MIC in test [7] (setting [13]) was determined as 32 µg/mL (≈ 89.3 µM); in [1] (read-out: MIC) it was 8 µg/mL (≈ 22.3 µM); in test [2] (read-out: MIC) it was 2 µg/mL (≈ 5.58 µM); in test [10] (setting [15]) it was 8 µg/mL (≈ 22.3 µM); in test [3] (read-out: MIC) it was 4 µg/mL (≈ 11.2 µM); in [4] (read-out: MIC) it was 8 µg/mL (≈ 22.3 µM). Besides, the MIC in test [11] (setting [16]) turned out to be 8 µg/mL (≈ 22.3 µM); in [5] (read-out: MIC), 2 µg/mL (≈ 5.58 µM); in test [6] (read-out: MIC), 4 µg/mL (≈ 11.2 µM); in test [8] (setting [14]), 8 µg/mL (≈ 22.3 µM); in [9] (setting [17]) it was 8 µg/mL (≈ 22.3 µM); in test [12] (setting [18]), 32 µg/mL (≈ 89.3 µM).

For NYSTATIN, the minimal inhibitory concentration (MIC) in test [7] amounted to 2 µg/mL; in [10] it was 4 µg/mL; in test [11] it was 4 µg/mL; in [8], 2 µg/mL; in test [9] it was 2 µg/mL; in test [12], 4 µg/mL.

Take `Oc1ccc(CCCCCCCCC(O)c2c(O)cccc2O)cc1` (centres undefined): the MIC in [7] (setting [20]) was more than 32 µg/mL; in test [1] (read-out: MIC), 16 µg/mL (≈ 46.5 µM); in [2] (read-out: MIC) it was 4 µg/mL (≈ 11.6 µM); in test [10] (Candida albicans, 3153, 48 h), more than 32 µg/mL; in test [3] (read-out: MIC), 8 µg/mL (≈ 23.2 µM); in test [4] (read-out: MIC), 16 µg/mL (≈ 46.5 µM). The minimum inhibitory concentration (MIC) in [11] (Candida albicans, 3110, 48 h) is more than 32 µg/mL; in [5] (read-out: MIC) it was 4 µg/mL (≈ 11.6 µM); in test [6] (read-out: MIC) it was 8 µg/mL (≈ 23.2 µM); in [8] (setting [14]), 32 µg/mL (≈ 92.9 µM); in test [9] (Candida albicans, 3110, 24 h), more than 32 µg/mL; in test [12] (setting [19]), more than 32 µg/mL.

As to `Oc1ccc(CCCCCCCCCc2c(O)cccc2O)cc1`, the MIC came out at 16 µg/mL (≈ 48.7 µM) in [7] (setting [13]); 4 µg/mL (≈ 12.2 µM) in test [1] (read-out: MIC); 4 µg/mL (≈ 12.2 µM) in [2] (read-out: MIC); 8 µg/mL (≈ 24.4 µM) in [10] (setting [15]); 4 µg/mL (≈ 12.2 µM) in test [3] (read-out: MIC); 8 µg/mL (≈ 24.4 µM) in test [4] (read-out: MIC). Further, the MIC worked out at 8 µg/mL (≈ 24.4 µM) in test [11] (setting [16]); 4 µg/mL (≈ 12.2 µM) in test [5] (read-out: MIC); 4 µg/mL (≈ 12.2 µM) in [6] (read-out: MIC); 8 µg/mL (≈ 24.4 µM) in test [8] (setting [14]); 8 µg/mL (≈ 24.4 µM) in [9] (setting [17]); 16 µg/mL (≈ 48.7 µM) in test [12] (setting [18]).

For `CC(=O)c1c(O)cccc1O`, the minimum inhibitory concentration (MIC) was more than 32 µg/mL in [7] (setting [20]); more than 32 µg/mL in [3]; more than 32 µg/mL in test [5]; more than 32 µg/mL in test [6]; more than 32 µg/mL in test [8] (Candida albicans, 3153, 24 h); less than 32 µg/mL in test [9] (setting [17]).

On to `COc1cccc(O)c1C(=O)CCCCCCCCc1ccc(O)cc1`, for which the MIC in test [7] (setting [20]) is more than 32 µg/mL; in [1] (read-out: MIC), 4 µg/mL (≈ 11.2 µM); in [2] (read-out: MIC), 4 µg/mL (≈ 11.2 µM); in test [3] (read-out: MIC) it was 4 µg/mL (≈ 11.2 µM); in test [4] (read-out: MIC), 4 µg/mL (≈ 11.2 µM); in test [5] (read-out: MIC), 4 µg/mL (≈ 11.2 µM). Moreover, the MIC in test [6] (read-out: MIC) is 2 µg/mL (≈ 5.61 µM); in [8] (Candida albicans, 3153, 24 h), more than 32 µg/mL; in [9] (Candida albicans, 3110, 24 h) it was more than 32 µg/mL.
